From ChEMBL document CHEMBL3588830, “Indole Alkaloids from Chaetomium globosum” (J Nat Prod, 2015)
The source made the active and inactive calls. The rule behind the calls is not given here.

How the values were obtained:
[1] = tested on: Fusarium oxysporum f. sp. vasinfectum; experiment: Antimicrobial activity against Fusarium vasinfectum assessed as inhibition of microbial growth up to 200 ug/mL incubated at 31 degC for 72 hrs; assay type: functional, organism-based
In short: (§1)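 Oxford cup diffusion assay on agar plates of potato extract 20% (w/v, boiled 20 min), dextrose 20.0 g/L and agar 17 g/L, seeded with the fungal strain. Plates incubated at 31 °C for 72 h.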

[2] = Antioxidative activity assessed as ABTS cation radical scavenging activity at 108.3 uM; assay type: physicochemical
[3] = Antioxidative activity assessed as DPPH radical scavenging activity at 93.9 uM; assay type: physicochemical
[4] = tested on: Escherichia coli; experiment: Antimicrobial activity against Escherichia coli 1.044 assessed as inhibition of microbial growth incubated at 37 degC for 24 hrs; assay type: functional; conditions: Escherichia coli, 1.044, 24 h
In short: (§2)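 MIC by tube broth dilution in MHB. Samples were dissolved in DMSO, with final DMSO no more than 5% (v/v). Final dilutions ran from 50 to 0.19 μg/mL, with final bacteria at 1 × 10^8 CFU/mL. Tubes were incubated at 37 °C for 24 h. MIC was taken as the lowest concentration inhibiting visible growth.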

[5] = Antioxidative activity assessed as superoxide anion radical scavenging activity at 90.9 uM; assay type: physicochemical
[6] = tested on: Fusarium graminearum; experiment: Antimicrobial activity against Fusarium graminearum assessed as inhibition of microbial growth up to 200 ug/mL incubated at 31 degC for 72 hrs; assay type: functional, organism-based; in short: as §1
[7] = tested on: Bacillus subtilis; experiment: Antimicrobial activity against Bacillus subtilis 1.079 assessed as inhibition of microbial growth incubated at 37 degC for 24 hrs; assay type: functional; conditions: Bacillus subtilis, 1.079, 24 h; in short: as §2
[8] = tested on: Saccharomyces cerevisiae; experiment: Antimicrobial activity against Saccharomyces cerevisiae assessed as inhibition of microbial growth up to 200 ug/mL incubated at 31 degC for 72 hrs; assay type: functional, organism-based; in short: as §1
[9] = tested on: Candida albicans; experiment: Antimicrobial activity against Candida albicans assessed as inhibition of microbial growth up to 200 ug/mL incubated at 31 degC for 72 hrs; assay type: functional, organism-based; in short: as §1
[10] = tested on: Aspergillus niger; experiment: Antimicrobial activity against Aspergillus niger assessed as inhibition of microbial growth incubated up to 200 ug/mL at 31 degC for 72 hrs; assay type: functional, organism-based; in short: as §1
[11] = Antioxidative activity assessed as superoxide anion radical scavenging activity; assay type: physicochemical
[12] = Antioxidative activity assessed as ABTS cation radical scavenging activity; assay type: physicochemical
[13] = Antioxidative activity assessed as DPPH radical scavenging activity; assay type: physicochemical
[14] = tested on: Fusarium oxysporum f. sp. vasinfectum; experiment: Antimicrobial activity against Fusarium vasinfectum assessed as inhibition of microbial growth up to 100 ug/mL incubated at 31 degC for 72 hrs; assay type: functional, organism-based
In short: (§3)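 Oxford cup diffusion on agar plates of potato extract 20% (w/v, boiled 20 min), dextrose 20.0 g/L and agar 17 g/L, inoculated with the test fungus. Plates were incubated at 31 °C for 72 h.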

[15] = tested on: Saccharomyces cerevisiae; experiment: Antimicrobial activity against Saccharomyces cerevisiae assessed as inhibition of microbial growth up to 100 ug/mL incubated at 31 degC for 72 hrs; assay type: functional, organism-based; in short: as §3
[16] = tested on: Aspergillus niger; experiment: Antimicrobial activity against Aspergillus niger assessed as inhibition of microbial growth incubated up to 100 ug/mL at 31 degC for 72 hrs; assay type: functional, organism-based; in short: as §3
[17] = tested on: Candida albicans; experiment: Antimicrobial activity against Candida albicans assessed as inhibition of microbial growth up to 100 ug/mL incubated at 31 degC for 72 hrs; assay type: functional, organism-based; in short: as §3
[18] = tested on: Fusarium graminearum; experiment: Antimicrobial activity against Fusarium graminearum assessed as inhibition of microbial growth up to 100 ug/mL incubated at 31 degC for 72 hrs; assay type: functional, organism-based; in short: as §1
[19] = Antioxidative activity assessed as superoxide anion radical scavenging activity at 61.3 uM; assay type: physicochemical
[20] = Antioxidative activity assessed as DPPH radical scavenging activity at 89.9 uM; assay type: physicochemical
[21] = Antioxidative activity assessed as ABTS cation radical scavenging activity at 103.7 uM; assay type: physicochemical
[22] = Antioxidative activity assessed as superoxide anion radical scavenging activity at 88.3 uM; assay type: physicochemical

With `CN1C(=O)[C@]2(Cc3cn([C@]45C[C@@]67SS[C@@](CO)(C(=O)N6[C@H]4Nc4ccccc45)N(C)C7=O)c4ccccc34)SS[C@@]1(CO)C(=O)N2C` [CHETOMIN] the “growth inhibition (GI)” value [1] was “inactive”, the “inhibition (INH)” value [2] was < 20% and the “inhibition (INH)” value [3] was < 10%. For the same molecule, the MIC [4] was > 50 µg/mL, the “inhibition (INH)” value [5] was 18.1% and the “growth inhibition (GI)” value [6] was “inactive”. For the same molecule, the MIC [7] was 0.78 µg/mL, the “growth inhibition (GI)” value [8] was “inactive” and the “growth inhibition (GI)” value [9] was “inactive”. The “growth inhibition (GI)” value [10] was “inactive”.

`O=c1cc(-c2ccc(O)c(O)c2)oc2cc(O)cc(O)c12` [LUTEOLIN] gave an IC50 [11] of 22.3 µM.

For `CN1C(=O)C2=CC3(n4cc(C[C@@]56SSSS[C@@](CO)(C(=O)N5C)N(C)C6=O)c5ccccc54)c4ccccc4N[C@@H]3N2C(=O)C1CO` (some centres undefined), the “inhibition (INH)” value [2] was < 20%, the “inhibition (INH)” value [3] was < 10% and the MIC [4] was > 50 µg/mL. For the same molecule, the “inhibition (INH)” value [5] was 14.8% and the MIC [7] was 25 µg/mL.

`COc1cccc(OC)c1C(=O)N[C@@H]1C(=O)N2[C@@H]1SC(C)(C)[C@@H]2C(=O)O` [METHICILLIN] showed an MIC [7] of 0.78 µg/mL.

`O=C1O[C@H]([C@@H](O)CO)C(O)=C1O` [ASCORBIC ACID] showed an IC50 [12] of 0.01 µM and an IC50 [13] of 0.02 µM.

With `CC(C)=CCc1ccc2[nH]cc(C3=C(O)C(=O)C(O)(c4c[nH]c5ccc(CC=C(C)C)cc45)C(=O)C3=O)c2c1` (centres undefined) the IC50 [12] was 45.2 µM, the “growth inhibition (GI)” value [14] was “inactive” and the “growth inhibition (GI)” value [15] was “inactive”. The MIC [4] was > 50 µg/mL, the “growth inhibition (GI)” value [16] was “inactive” and the MIC [7] was 50 µg/mL. The “growth inhibition (GI)” value [17] was “inactive”, the IC50 [13] was 144 µM and the “growth inhibition (GI)” value [18] was “inactive”. The “inhibition (INH)” value [19] was 30.4%.

For `CN1C(=O)[C@]2(Cc3cn([C@]45C[C@@]67SSS[C@@](CO)(C(=O)N6[C@H]4Nc4ccccc45)N(C)C7=O)c4ccccc34)SS[C@@]1(CO)C(=O)N2C` [CHETOSEMINUDIN A], the “inhibition (INH)” value [20] was < 10%, the “inhibition (INH)” value [21] was < 20% and the MIC [4] was > 50 µg/mL. The MIC [7] was 0.78 µg/mL and the “inhibition (INH)” value [22] was 51.5%.
